This passage reports MIC results from ChEMBL document CHEMBL1671686, “Carbapenem-resistant KPC-2-producing Escherichia coli in a Tel Aviv Medical Center, 2005 to 2008” (2010).

What all share (type): functional
The subject of assay [1] is Escherichia coli. Description: Antimicrobial activity against Escherichia coli isolate 360 expressing beta-lactamase KPC2, CTX-M-15, OXA-9, TEM and PFGE cluster 1 isolated from urine of patient by Etest. To be noted: isolate 360, Urine.
Assay [2] has as its system Escherichia coli. Briefly: Antimicrobial activity against Escherichia coli isolate 339T expressing beta-lactamase KPC2 and PFGE cluster 5 isolated from peritoneal fluid of patient by Etest. The gist of the method:
(§1)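 Transformant strains. Plasmids purified from the clinical isolates were electroporated into E. coli DH10B. Transformants were selected on LB agar with 100 μg/ml ampicillin, and colonies were PCR-screened for blaKPC before susceptibility testing.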

For assay [3], the system named is Escherichia coli. Description: Antimicrobial activity against Escherichia coli isolate 360T expressing beta-lactamase KPC2, OXA-9 and PFGE cluster 1 isolated from urine of patient by Etest. In short, it runs like this: as §1
Assay [4] concerns Escherichia coli. Description: Antimicrobial activity against Escherichia coli isolate 386 expressing beta-lactamase KPC2, CTX-M-15, OXA-9, TEM and PFGE cluster 1 isolated from wound of patient by Etest.
Assay [5] deals with Escherichia coli. Briefly: Antimicrobial activity against Escherichia coli isolate 157T expressing beta-lactamase KPC2 and PFGE cluster 3 isolated from urine of patient by Etest. The gist of the method: as §1
The subject of assay [6] is Escherichia coli. Description: Antimicrobial activity against Escherichia coli DH10B by Etest. To be noted: K-12 DH10B.
Assay [7] deals with Escherichia coli. Description: Antimicrobial activity against Escherichia coli isolate 543T expressing beta-lactamase KPC2 and PFGE cluster 4 isolated from synovial fluid of patient by Etest. In short, it runs like this:
as §1

In assay [8] the test system is Escherichia coli. Description: Antimicrobial activity against Escherichia coli isolate 544 expressing beta-lactamase KPC2, TEM and PFGE cluster 4 isolated from abscess of patient by Etest.
Assay [9] relates to Escherichia coli. Briefly: Antimicrobial activity against Escherichia coli isolate 543 expressing beta-lactamase KPC2, CTX-M-15, TEM and PFGE cluster 4 isolated from synovial fluid of patient by Etest.
Assay [10] concerns Escherichia coli. Briefly: Antimicrobial activity against Escherichia coli isolate 547 expressing beta-lactamase KPC2, TEM and PFGE cluster 4 isolated from blood of patient by Etest.
For assay [11], the system named is Escherichia coli. Briefly: Antimicrobial activity against Escherichia coli isolate 1679T expressing beta-lactamase KPC2, TEM and PFGE cluster 6 isolated from peritoneal fluid of patient by Etest. In short, it runs like this:
as §1

Assay [12] concerns Escherichia coli. Briefly: Antimicrobial activity against Escherichia coli isolate 329T expressing beta-lactamase KPC2 and PFGE cluster 2 isolated from blood of patient by Etest. The gist of the method:
as §1

Assay [13] concerns Escherichia coli. Briefly: Antimicrobial activity against Escherichia coli isolate 547T expressing beta-lactamase KPC2 and PFGE cluster 4 isolated from blood of patient by Etest. The gist of the method:
as §1

The subject of assay [14] is Escherichia coli. Description: Antimicrobial activity against Escherichia coli isolate 329 expressing beta-lactamase KPC2, CTX-M-2, TEM and PFGE cluster 2 isolated from blood of patient by Etest.
Assay [15] has as its system Escherichia coli. Description: Antimicrobial activity against Escherichia coli isolate 386T expressing beta-lactamase KPC2, OXA-9 and PFGE cluster 1 isolated from wound of patient by Etest. In short, it runs like this:
as §1

Assay [16] relates to Escherichia coli. Briefly: Antimicrobial activity against Escherichia coli isolate 157 expressing beta-lactamase KPC2, CTX-M-15, TEM and PFGE cluster 3 isolated from urine of patient by Etest. To be noted: isolate 157, Urine.
Assay [17] deals with Escherichia coli. Briefly: Antimicrobial activity against Escherichia coli isolate 339 expressing beta-lactamase KPC2, TEM and PFGE cluster 5 isolated from peritoneal fluid of patient by Etest.
Assay [18] relates to Escherichia coli. Description: Antimicrobial activity against Escherichia coli isolate 1679 expressing beta-lactamase KPC2, SHV-12, TEM and PFGE cluster 6 isolated from peritoneal fluid of patient by Etest.
Assay [19] has as its system Escherichia coli. Briefly: Antimicrobial activity against Escherichia coli isolate 540 expressing beta-lactamase KPC2, TEM and PFGE cluster 4 isolated from synovial fluid of patient by Etest.

Values after ≈ are worked out from the molar mass of the structure shown.

As for `CN(C)c1cc(NC(=O)CNC(C)(C)C)c(O)c2c1C[C@H]1C[C@H]3[C@H](N(C)C)C(O)=C(C(N)=O)C(=O)[C@@]3(O)C(O)=C1C2=O` [TIGECYCLINE], the MIC is 0.75 µg/mL (≈ 1.28 µM) in assay [1]; 0.19 µg/mL (≈ 0.324 µM) in assay [2]; 0.125 µg/mL (≈ 0.213 µM) in assay [3]; 0.75 µg/mL (≈ 1.28 µM) in [4]; 0.19 µg/mL (≈ 0.324 µM) in assay [5]; 0.125 µg/mL (≈ 0.213 µM) in assay [6]. Moreover, the MIC in assay [7] was 0.125 µg/mL (≈ 0.213 µM); in assay [8], 0.38 µg/mL (≈ 0.649 µM); in [9], 0.19 µg/mL (≈ 0.324 µM); in [10], 0.125 µg/mL (≈ 0.213 µM); in assay [11], 0.38 µg/mL (≈ 0.649 µM); in assay [12], 0.125 µg/mL (≈ 0.213 µM). Besides, the MIC in assay [13] came to 0.125 µg/mL (≈ 0.213 µM); in assay [14], 0.19 µg/mL (≈ 0.324 µM); in assay [15], 0.19 µg/mL (≈ 0.324 µM); in assay [16], 0.38 µg/mL (≈ 0.649 µM); in assay [17], 0.19 µg/mL (≈ 0.324 µM); in assay [18], 0.125 µg/mL (≈ 0.213 µM). This compound came in with an MIC in [19] of 0.19 µg/mL (≈ 0.324 µM).

One may read the MIC as the lowest concentration that inhibits growth of the organism. Read a low MIC as a more susceptible organism.
